Series [1] addresses T1, Voltage-dependent T-type calcium channel subunit alpha-1H (Homo sapiens, UniProt O95180). The series can be described thus: Inhibition of Cav3.2 alpha1H (unknown origin) expressed in HEK293 cells assessed as decrease in KCl-induced depolarization mediated intracellular Ca2+ level at 10 uM by fluo3/AM based high throughput screening assay relative to control. Type of series: cell-based. In a few lines:
(§1)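 HEK293 cells stably expressing Cav3.1 or Cav3.2 plated at 4 × 10⁴ cells/well and used the next day. Loaded 60 min at room temperature with […] fluo3/AM plus 0.001% Pluronic F-127 in HEPES-buffered saline (1.8 mM CaCl₂, pH 7.4). Ca²⁺ fluorescence read on FDSS6000 as % inhibition, compound at […].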

In series [2] the target is T2, Voltage-dependent T-type calcium channel subunit alpha-1G (Homo sapiens, UniProt O43497). The series can be described thus: Inhibition of Cav3.1 alpha1G (unknown origin) expressed in HEK293 cells assessed as decrease in KCl-induced depolarization mediated intracellular Ca2+ level at 10 uM by fluo3/AM based high throughput screening assay relative to control. It counts as cell-based. In a few lines: as §1

The subject of series [3] is Rattus norvegicus. Put plainly: Antineuropathic pain activity in rat spinal nerve ligation model assessed as effect on mechanical allodynia by measuring frequency of paw withdrawal at 100 mg/kg, po measured at 1 hr relative to gabapentin. Type of series: functional. A digest of the protocol: (§2)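 Spinal nerve ligation rats tested 2 weeks after nerve surgery, 100 mg/kg oral, n = 4 per group. Behaviour re-tested at 1, 3 and 5 h after dosing. Mechanical allodynia: von Frey filament applied five times, every 3–4 s, to the hind paw on a wire mesh floor. Cold allodynia: acetone applied to the plantar hind paw on a metal mesh floor.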

The subject of series [4] is Rattus norvegicus. The series can be described thus: Antineuropathic pain activity in rat spinal nerve ligation model assessed as effect on mechanical allodynia by measuring frequency of paw withdrawal at 100 mg/kg, po measured at 1 hr relative to control. It counts as functional. A digest of the protocol: as §2
Series [5] has as its system Rattus norvegicus. The series can be described thus: Antineuropathic pain activity in rat spinal nerve ligation model assessed as effect on cold allodynia by measuring frequency of paw withdrawal at 100 mg/kg, po measured at 1 hr relative to control. It counts as functional. A digest of the protocol:
as §2

Series [6] relates to Rattus norvegicus. Put plainly: Antineuropathic pain activity in rat spinal nerve ligation model assessed as effect on cold allodynia by measuring frequency of paw withdrawal at 100 mg/kg, po measured at 1 hr relative to gabapentin. Type of series: functional. In a few lines:
as §2

Series [7] concerns Rattus norvegicus. The series can be described thus: Antineuropathic pain activity in rat spinal nerve ligation model assessed as effect on mechanical allodynia by measuring frequency of paw withdrawal at 100 mg/kg, po measured at 3 hrs relative to control. It counts as functional. A digest of the protocol:
as §2

The test system of series [8] is Rattus norvegicus. Put plainly: Antineuropathic pain activity in rat spinal nerve ligation model assessed as effect on mechanical allodynia by measuring frequency of paw withdrawal at 100 mg/kg, po measured at 5 hrs relative to control. Type of series: functional. A digest of the protocol:
as §2

The test system of series [9] is Rattus norvegicus. Put plainly: Antineuropathic pain activity in rat spinal nerve ligation model assessed as effect on mechanical allodynia by measuring frequency of paw withdrawal at 100 mg/kg, po measured at 3 hrs relative to gabapentin. Type of series: functional. In a few lines:
as §2

In series [10] the test system is Rattus norvegicus. Put plainly: Antineuropathic pain activity in rat spinal nerve ligation model assessed as effect on mechanical allodynia by measuring frequency of paw withdrawal at 100 mg/kg, po measured at 5 hrs relative to gabapentin. It counts as functional. In a few lines: as §2
Series [11] deals with Rattus norvegicus. The series can be described thus: Antineuropathic pain activity in rat spinal nerve ligation model assessed as effect on cold allodynia by measuring frequency of paw withdrawal at 100 mg/kg, po measured at 3 hrs relative to control. It counts as functional. In a few lines:
as §2

Series [12] concerns Rattus norvegicus. Put plainly: Antineuropathic pain activity in rat spinal nerve ligation model assessed as effect on cold allodynia by measuring frequency of paw withdrawal at 100 mg/kg, po measured at 5 hrs relative to control. Type of series: functional. In a few lines:
as §2

Series [13] has as its system Rattus norvegicus. Put plainly: Antineuropathic pain activity in rat spinal nerve ligation model assessed as effect on cold allodynia by measuring frequency of paw withdrawal at 100 mg/kg, po measured at 3 hrs relative to gabapentin. It counts as functional. A digest of the protocol: as §2
Series [14] deals with Rattus norvegicus. Put plainly: Antineuropathic pain activity in rat spinal nerve ligation model assessed as effect on cold allodynia by measuring frequency of paw withdrawal at 100 mg/kg, po measured at 5 hrs relative to gabapentin. It counts as functional. In a few lines: as §2
Series [15] has as its target T2, Voltage-dependent T-type calcium channel subunit alpha-1G. The series can be described thus: Inhibition of Cav3.1 alpha1G (unknown origin) expressed in HEK293 cells by whole-cell patch clamp method. It counts as cell-based. A digest of the protocol:
(§3)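 Whole-cell patch clamp on HEK293 cells expressing Cav3.1 or Cav3.2. T-type currents evoked every 15 s by a 50-ms step from −100 mV to −30 mV. External solution (mM): 140 NaCl, 2 CaCl₂, 10 HEPES, 10 glucose, pH 7.4.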
For orientation: In patch-clamp work, channel activity is measured electrically.

Series [16] has as its target T1, Voltage-dependent T-type calcium channel subunit alpha-1H. The series can be described thus: Inhibition of Cav3.2 alpha1H (unknown origin) expressed in HEK293 cells by whole-cell patch clamp method. It counts as cell-based. A digest of the protocol:
as §3

The species named for the next series is Homo sapiens. Put plainly: Inhibition of N-type Ca2+ channel (unknown origin) at 10 uM by whole-cell patch clamp method relative to control.
For a further series, the target named is CYP2D6 (Homo sapiens, UniProt P10635). The series can be described thus: Inhibition of human CYP2D6 assessed as remaining activity at 10 uM using vivid CYP450 substrate measured after 15 mins by fluorescence assay relative to quinidine. It counts as ADME. To be noted: probe vivid CYP450 substrate, read-out: Activity. A digest of the protocol: (§4)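 Vivid fluorescence CYP assay: test compound at […] in water, mixed with BACULOSOMES master pre-mix and regeneration system, preincubated 15 min at 37 °C. Reaction started with Vivid substrate and NADPH. Remaining activity read by fluorescence as % of control, triplicate, mean ± SD. Isoform-specific reference inhibitors: α-naphthoflavone (1A2), sulfaphenazole (2C9), quinidine (2D6), ketoconazole (3A4).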

A further series deals with CYP2C9 (Homo sapiens, UniProt P11712). Put plainly: Inhibition of human CYP2C9 assessed as remaining activity at 10 uM using vivid CYP450 substrate measured after 15 mins by fluorescence assay relative to sulfaphenazol. Type of series: ADME. The following applies: probe vivid CYP450 substrate, read-out: Activity. A digest of the protocol:
as §4

In the next series the target is CYP3A4 (Homo sapiens, UniProt P08684). The series can be described thus: Inhibition of human CYP3A4 assessed as remaining activity at 10 uM using vivid CYP450 substrate measured after 15 mins by fluorescence assay relative to ketoconazole. The following applies: probe vivid CYP450 substrate, read-out: Activity. It counts as ADME. In a few lines:
as §4

Series [17] can be described thus: Metabolic stability in human liver microsomes assessed as compound remaining at 1 uM in presence of NADPH as cofactor by LC-MS/MS method. It counts as ADME. The following applies: read-out: Stability. In a few lines:
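Pooled mixed-gender human liver microsomes incubated with compound at 37 °C with NADPH as cofactor. Result given as % parent compound remaining.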
In general terms: Liver microsomes are a subcellular fraction often used to study metabolism.

The species named for series [18] is Rattus norvegicus. The series can be described thus: Inhibition of voltage dependent T-type Ca2+ channel in Wistar rat cerebral cortex assessed as reduction in transient inward Ca2+ current at -60 mV holding potential at 500 uM by whole-cell patch clamp method relative to control.
Another series deals with N1E-115. Put plainly: Inhibition of voltage dependent T-type Ca2+ channel in mouse N1E-115 cells assessed as reduction in transient inward Ca2+ current at 50 uM by whole-cell patch clamp method relative to control. Type of series: cell-based.

T2 sequence (O43497 whole entry): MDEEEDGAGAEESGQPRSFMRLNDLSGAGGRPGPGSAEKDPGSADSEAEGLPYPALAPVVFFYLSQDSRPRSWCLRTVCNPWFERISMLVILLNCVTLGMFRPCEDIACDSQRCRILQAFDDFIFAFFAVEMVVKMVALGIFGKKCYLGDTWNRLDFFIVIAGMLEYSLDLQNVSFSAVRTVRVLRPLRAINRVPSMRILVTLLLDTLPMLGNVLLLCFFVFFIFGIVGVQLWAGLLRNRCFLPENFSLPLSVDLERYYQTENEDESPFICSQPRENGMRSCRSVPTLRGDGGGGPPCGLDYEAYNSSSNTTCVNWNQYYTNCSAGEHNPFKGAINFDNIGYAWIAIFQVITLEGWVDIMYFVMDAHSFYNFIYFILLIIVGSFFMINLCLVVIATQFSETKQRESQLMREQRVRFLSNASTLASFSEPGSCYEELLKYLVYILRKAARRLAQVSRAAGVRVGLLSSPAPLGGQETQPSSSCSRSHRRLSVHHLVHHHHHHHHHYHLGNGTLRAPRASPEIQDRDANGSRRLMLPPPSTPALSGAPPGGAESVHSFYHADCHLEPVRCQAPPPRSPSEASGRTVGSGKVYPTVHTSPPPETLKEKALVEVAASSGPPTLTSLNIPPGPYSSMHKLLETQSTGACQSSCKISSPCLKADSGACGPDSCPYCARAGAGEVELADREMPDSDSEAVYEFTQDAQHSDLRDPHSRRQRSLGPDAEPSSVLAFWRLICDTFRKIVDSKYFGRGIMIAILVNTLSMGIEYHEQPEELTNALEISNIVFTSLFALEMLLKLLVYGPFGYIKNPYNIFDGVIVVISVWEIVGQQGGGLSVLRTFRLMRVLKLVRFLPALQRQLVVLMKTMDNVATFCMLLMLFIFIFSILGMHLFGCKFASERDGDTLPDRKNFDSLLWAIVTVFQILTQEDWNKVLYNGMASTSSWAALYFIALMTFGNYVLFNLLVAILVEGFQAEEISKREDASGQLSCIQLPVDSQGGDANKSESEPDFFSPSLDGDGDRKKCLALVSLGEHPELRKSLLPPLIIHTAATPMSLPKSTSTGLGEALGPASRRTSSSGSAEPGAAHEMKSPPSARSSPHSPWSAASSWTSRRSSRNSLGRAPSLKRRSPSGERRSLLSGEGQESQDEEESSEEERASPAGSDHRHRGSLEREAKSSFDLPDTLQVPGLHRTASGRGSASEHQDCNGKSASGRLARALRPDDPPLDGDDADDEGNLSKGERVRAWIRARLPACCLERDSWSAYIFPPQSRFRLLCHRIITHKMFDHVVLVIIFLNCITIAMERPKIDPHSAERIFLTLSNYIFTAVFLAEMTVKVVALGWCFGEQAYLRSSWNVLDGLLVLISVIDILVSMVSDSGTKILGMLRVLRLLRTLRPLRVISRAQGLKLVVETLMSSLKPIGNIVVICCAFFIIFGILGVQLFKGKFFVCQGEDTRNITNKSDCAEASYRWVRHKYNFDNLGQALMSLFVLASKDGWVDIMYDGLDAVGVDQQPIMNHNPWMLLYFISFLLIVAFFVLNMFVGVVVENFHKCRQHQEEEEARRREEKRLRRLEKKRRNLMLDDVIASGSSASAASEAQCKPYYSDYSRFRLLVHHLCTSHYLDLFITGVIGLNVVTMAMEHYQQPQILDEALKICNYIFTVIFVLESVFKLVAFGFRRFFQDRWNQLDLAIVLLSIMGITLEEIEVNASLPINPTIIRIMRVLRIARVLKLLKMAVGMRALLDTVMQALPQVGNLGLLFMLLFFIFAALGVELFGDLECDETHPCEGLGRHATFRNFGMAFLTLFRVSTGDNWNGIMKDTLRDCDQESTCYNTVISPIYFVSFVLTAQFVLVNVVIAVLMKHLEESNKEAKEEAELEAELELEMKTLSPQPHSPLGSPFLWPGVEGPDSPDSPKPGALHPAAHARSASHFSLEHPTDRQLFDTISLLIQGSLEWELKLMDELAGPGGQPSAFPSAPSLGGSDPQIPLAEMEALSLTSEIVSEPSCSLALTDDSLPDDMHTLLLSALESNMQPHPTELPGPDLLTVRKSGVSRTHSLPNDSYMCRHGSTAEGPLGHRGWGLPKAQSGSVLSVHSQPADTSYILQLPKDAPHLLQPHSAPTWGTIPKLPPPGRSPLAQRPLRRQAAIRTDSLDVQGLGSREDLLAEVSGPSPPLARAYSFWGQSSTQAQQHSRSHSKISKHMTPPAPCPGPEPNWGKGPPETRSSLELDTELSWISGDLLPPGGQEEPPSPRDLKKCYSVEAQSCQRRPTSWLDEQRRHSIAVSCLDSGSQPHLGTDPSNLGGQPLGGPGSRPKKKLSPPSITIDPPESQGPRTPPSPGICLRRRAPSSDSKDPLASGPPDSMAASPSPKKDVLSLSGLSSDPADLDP
T1 sequence (O95180 whole entry): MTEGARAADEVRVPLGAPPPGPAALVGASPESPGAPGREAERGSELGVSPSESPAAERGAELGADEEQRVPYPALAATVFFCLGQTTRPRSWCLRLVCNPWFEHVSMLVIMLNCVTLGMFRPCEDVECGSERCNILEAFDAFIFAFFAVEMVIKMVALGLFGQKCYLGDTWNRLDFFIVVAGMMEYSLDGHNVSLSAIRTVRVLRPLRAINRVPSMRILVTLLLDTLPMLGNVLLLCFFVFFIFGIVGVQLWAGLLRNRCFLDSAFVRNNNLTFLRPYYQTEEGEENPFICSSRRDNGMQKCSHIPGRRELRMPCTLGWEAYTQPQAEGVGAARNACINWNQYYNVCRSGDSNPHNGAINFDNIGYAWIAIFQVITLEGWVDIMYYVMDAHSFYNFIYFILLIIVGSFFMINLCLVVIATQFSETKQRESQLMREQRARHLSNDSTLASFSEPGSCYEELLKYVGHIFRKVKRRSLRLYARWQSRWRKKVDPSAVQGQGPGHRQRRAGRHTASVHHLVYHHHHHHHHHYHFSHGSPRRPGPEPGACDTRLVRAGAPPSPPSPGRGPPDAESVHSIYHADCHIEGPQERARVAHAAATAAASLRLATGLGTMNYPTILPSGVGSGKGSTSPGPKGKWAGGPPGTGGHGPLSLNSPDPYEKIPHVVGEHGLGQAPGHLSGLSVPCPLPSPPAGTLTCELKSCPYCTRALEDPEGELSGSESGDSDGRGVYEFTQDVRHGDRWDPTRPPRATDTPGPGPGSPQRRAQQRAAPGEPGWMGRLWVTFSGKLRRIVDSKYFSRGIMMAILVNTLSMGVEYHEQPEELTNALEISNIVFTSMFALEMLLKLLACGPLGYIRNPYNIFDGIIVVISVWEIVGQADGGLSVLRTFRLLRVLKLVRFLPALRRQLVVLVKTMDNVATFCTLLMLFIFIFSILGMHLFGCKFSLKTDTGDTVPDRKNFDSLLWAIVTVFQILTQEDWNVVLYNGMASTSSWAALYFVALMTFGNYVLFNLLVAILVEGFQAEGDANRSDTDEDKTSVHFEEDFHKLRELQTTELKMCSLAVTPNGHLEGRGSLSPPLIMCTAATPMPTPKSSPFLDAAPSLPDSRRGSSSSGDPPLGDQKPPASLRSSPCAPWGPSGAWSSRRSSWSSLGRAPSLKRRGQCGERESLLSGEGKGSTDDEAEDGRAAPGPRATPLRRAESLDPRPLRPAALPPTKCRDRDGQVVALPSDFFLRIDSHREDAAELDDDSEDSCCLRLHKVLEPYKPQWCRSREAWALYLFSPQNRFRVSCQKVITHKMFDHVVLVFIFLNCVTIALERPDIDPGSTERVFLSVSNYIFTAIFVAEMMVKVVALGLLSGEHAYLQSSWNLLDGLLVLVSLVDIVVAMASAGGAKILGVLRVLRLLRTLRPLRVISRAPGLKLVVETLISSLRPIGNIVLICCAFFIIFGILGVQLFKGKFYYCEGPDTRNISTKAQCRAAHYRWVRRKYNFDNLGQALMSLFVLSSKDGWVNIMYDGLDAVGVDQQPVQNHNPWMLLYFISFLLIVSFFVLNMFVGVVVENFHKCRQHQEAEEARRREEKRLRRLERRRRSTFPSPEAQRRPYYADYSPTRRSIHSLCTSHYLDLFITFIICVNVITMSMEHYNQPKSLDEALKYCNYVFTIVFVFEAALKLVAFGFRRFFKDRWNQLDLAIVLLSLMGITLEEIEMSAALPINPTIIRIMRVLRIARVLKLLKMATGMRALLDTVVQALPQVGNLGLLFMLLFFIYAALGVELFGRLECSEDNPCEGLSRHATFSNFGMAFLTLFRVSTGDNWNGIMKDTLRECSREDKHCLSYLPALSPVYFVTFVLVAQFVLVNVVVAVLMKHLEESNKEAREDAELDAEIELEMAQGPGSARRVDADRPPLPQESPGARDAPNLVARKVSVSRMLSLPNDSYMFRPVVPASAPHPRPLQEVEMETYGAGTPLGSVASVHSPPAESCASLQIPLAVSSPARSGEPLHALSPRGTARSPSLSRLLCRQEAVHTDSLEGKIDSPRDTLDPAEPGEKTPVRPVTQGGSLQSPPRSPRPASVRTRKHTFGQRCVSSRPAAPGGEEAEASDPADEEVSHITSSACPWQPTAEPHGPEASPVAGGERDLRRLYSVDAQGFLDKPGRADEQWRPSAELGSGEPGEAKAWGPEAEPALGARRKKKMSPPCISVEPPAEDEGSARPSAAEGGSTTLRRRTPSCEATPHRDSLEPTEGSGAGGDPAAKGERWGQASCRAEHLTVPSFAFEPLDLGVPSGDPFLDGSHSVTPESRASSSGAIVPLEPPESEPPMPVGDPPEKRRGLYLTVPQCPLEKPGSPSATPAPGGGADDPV

In general, inhibition refers to the drop in the measured response relative to a control, in per cent. `CC(C)(C)n1nc(CNS(=O)(=O)c2ccccc2)cc1-c1cccc(F)c1`: the inhibition in series [1] turned out to be 53.5%; in [2], 51.5%.
Taken in the same sequence, the figures for `Cc1cc(I)ccc1S(=O)(=O)NCc1cc(CC(C)C)n(-c2ccccc2)n1` were 26.6% and 22.6%.
In the case of `COCC(=O)O[C@]1(CCN(C)CCCc2nc3ccccc3[nH]2)CCc2cc(F)ccc2[C@@H]1C(C)C` [MIBEFRADIL], the MPE is given as 156.75% in the series on Rattus norvegicus [3]; 17.29% with Rattus norvegicus [4]; 25.25% with Rattus norvegicus [5]; 57.37% in the series with Rattus norvegicus [6]; 41.44% in the series with Rattus norvegicus [7]; 41.76% with Rattus norvegicus [8]. Further, the MPE in the series with Rattus norvegicus [9] came to 72.78%; in the series with Rattus norvegicus [10], 92.23%; with Rattus norvegicus [11] it was 34.77%; in the series on Rattus norvegicus [12], 63.33%; in the series on Rattus norvegicus [13], 43.19%; in the series with Rattus norvegicus [14], 145.05%.
Consider `CC(C)Cc1cc(CNS(=O)(=O)c2ccc3ccccc3c2)nn1-c1ccccc1`, for which the inhibition turned out to be 24.9% in series [1] and 19.8% in series [2].
One may read the IC50 as the midpoint of a concentration-inhibition curve. As for `CC(C)Cc1cc(CNS(=O)(=O)CCc2ccccc2)nn1-c1ccccc1`, the MPE in the series on Rattus norvegicus [3] is -34.45%; in the series with Rattus norvegicus [4], -3.8%; in the series on Rattus norvegicus [5], 3.08%; with Rattus norvegicus [6], 7%; in the series on Rattus norvegicus [7] it was -7.3%; in the series with Rattus norvegicus [8], -4.68%. Besides, the MPE is -12.82% in the series with Rattus norvegicus [9]; -10.34% in the series with Rattus norvegicus [10]; 9.07% in the series on Rattus norvegicus [11]; 3.08% in the series on Rattus norvegicus [12]; 11.27% with Rattus norvegicus [13]; 7.05% in the series with Rattus norvegicus [14]. In addition, the IC50 in [15] was 12.4 µM; in series [16], 14.6 µM. Also, the inhibition in [1] is 68.6%; in [2], 70.5%; in the series listed under Homo sapiens, 42.2%. Moreover, the figures for the activity at 0.25 h, 10 µM on CYP2D6, on CYP2C9 and on CYP3A4 were 45.2%, 45.2% and 38.7%, respectively. For the same compound, the remaining at 1 µM in series [17] turned out to be 88.2%.
`CC(C)Cc1cc(CNS(=O)(=O)c2cccc(Cl)c2)nn1-c1ccccc1`: the inhibition in series [1] was determined as 55.7%; in series [2] it was 57.6%.
On the same counts, the results for `CC(C)Cc1cc(CNS(=O)(=O)c2ccc(C(C)(C)C)cc2)nn1-c1ccccc1` are 33.4% and 46.9%.
`NCC1(CC(=O)O)CCCCC1` [GABAPENTIN]: the MPE in the series with Rattus norvegicus [4] is recorded as 11.03%; with Rattus norvegicus [5], 44.01%; in the series on Rattus norvegicus [7], 56.94%; in the series on Rattus norvegicus [8] it was 45.28%; in the series on Rattus norvegicus [11], 80.51%; in the series with Rattus norvegicus [12], 43.66%.
In the case of `Cc1ccc(S(=O)(=O)NCc2cc(CC(C)C)n(-c3ccccc3)n2)cc1`, the inhibition turned out to be 62.2% in series [1] and 57.3% in series [2].
Taken in the same sequence, the figures for `CC(C)Cc1cc(CNS(=O)(=O)c2cccc3cccnc23)nn1-c1ccccc1` were 61.4% and 29.8%.
Taken in the same sequence, the figures for `CC(C)Cc1cc(CNS(=O)(=O)Cc2cccc3ccccc23)nn1-c1ccccc1` were 6.66% and 7.09%.
On the same counts, the results for `CC(C)Cc1cc(CNS(=O)(=O)c2cccc3ccccc23)nn1-c1ccccc1` are 25.2% and 24.3%.
Turning to `CC(C)(C)n1nc(CNS(=O)(=O)c2ccccc2)cc1-c1ccccc1`, the inhibition was determined as 10.4% in [1] and 55.5% in series [2].
Regarding `NS(=O)(=O)Cc1noc2ccccc12`, the results for the inhibition in the series listed under Rattus norvegicus [18] and in the series on N1E-115 were 60% and 40%, respectively.
Turning to `CC(C)Cc1cc(CNS(=O)(=O)c2c(F)cccc2F)nn1-c1ccccc1`, the inhibition is 69.3% in series [1] and 45.1% in series [2].
Taken in the same sequence, the figures for `CC(C)Cc1cc(CNS(=O)(=O)c2c(Cl)cccc2Cl)nn1-c1ccccc1` were 56% and 36.9%.
Taken in the same sequence, the figures for `Cc1ccc(F)c(S(=O)(=O)NCc2cc(CC(C)C)n(-c3ccccc3)n2)c1` were 70% and 54.9%.
Taken in the same sequence, the figures for `CC(C)Cc1cc(CNS(=O)(=O)c2cccc(I)c2)nn1-c1ccccc1` were 44.9% and 46.4%.

The values are drawn from ChEMBL document CHEMBL3872218, “Synthesis and T-type calcium channel-blocking effects of aryl(1,5-disubstituted-pyrazol-3-yl)methyl sulfonamides for neuropathic pain treatment” (Eur J Med Chem, 2016).
